Data from ChEMBL document CHEMBL1150125, “Antiplasmodial activity of alkaloids from various strychnos species” (J Nat Prod, 2002).

Assays:
Plasmodium falciparum [1] = assay: Antiplasmodial activity against chloroquine-resistant Plasmodium falciparum W2/Indochina by [3H]hypoxanthine uptake; type: functional, organism-based; details: Plasmodium falciparum, W2/Indochina
Procedure, shortened: (§1)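 Asexual erythrocytic stages kept in continuous culture (Trager and Jensen method). Each sample run as eight 4-fold dilutions, final 20 to 0.0012 µg/mL, in duplicate. IC50 and IC90 derived; number of independent experiments per value given separately.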

[2] = Selectivity index, ratio of IC50 for human HCT116 cells to IC50 for moderately chloroquine-resistant Plasmodium falciparum FCB1-R/Colombia; type: toxicity, cell-based, HCT-116; details: HCT116 cells versus Plasmodium falciparum FCB1-R/Colombia, read-out: Ratio IC50
Procedure, shortened: (§2)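 Selectivity index = IC50 in HCT-116 cells / IC50 in P. falciparum. Cell IC50: 5000 HCT-116 cells per well with drug, DMSO controls, 72 h incubation, then WST-1 for 30 min at 37 °C. Absorbance read against a cell-free blank and expressed as percent of control. Two independent experiments, each in triplicate, means ± SEM.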

Plasmodium falciparum [3] = assay: Antiplasmodial activity against chloroquine-resistant Plasmodium falciparum FCB1-R/Colombia by [3H]hypoxanthine uptake; type: functional, organism-based; details: Plasmodium falciparum, FCB1-R/Colombia; procedure, shortened: as §1
HCT-116 = assay: Cytotoxicity against human HCT116 cells after 72 hrs by WST1 assay; type: cell-based; details: HCT-116, 72 h
Procedure, shortened: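 HCT-116 colon cancer cells were seeded at 5000 per well in medium containing the test drugs, with matched DMSO controls. After 72 h, WST-1 was added for 30 min at 37 °C. Absorbance was read against a cell-free medium plus WST-1 blank and expressed as percent of control. Two independent experiments were run, each in triplicate, and means ± SEM were calculated.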

[4] = Selectivity index, ratio of IC50 for human HCT116 cells to IC50 for chloroquine-resistant Plasmodium falciparum W2/Indochina; type: toxicity, cell-based, HCT-116; details: HCT116 cells versus Plasmodium falciparum W2/Indochina, read-out: Ratio IC50; procedure, shortened: as §2
[5] = Selectivity index, ratio of IC50 for human HCT116 cells to IC50 for chloroquine-sensitive Plasmodium falciparum FCA 20/ Ghana; type: toxicity, cell-based, HCT-116; details: HCT116 cells versus Plasmodium falciparum FCA 20/Ghana, read-out: Ratio IC50; procedure, shortened: as §2
Plasmodium falciparum [6] = assay: Antiplasmodial activity against chloroquine-sensitive Plasmodium falciparum FCA 20/ Ghana by [3H]hypoxanthine uptake; type: functional, organism-based; details: Plasmodium falciparum, FCA 20/ Ghana; procedure, shortened: as §1
Plasmodium falciparum [7] = assay: Antiplasmodial activity against chloroquine-sensitive Plasmodium falciparum FCA 20/ Ghana at 50 uM; details: read-out: INH

Compound	IC50 (Plasmodium falciparum [1]) [nM]	IC90 (Plasmodium falciparum [1]) [nM]	selectivity ratio [2]	IC50 (Plasmodium falciparum [3]) [nM]	IC90 (Plasmodium falciparum [3]) [nM]	IC50 (HCT-116) [µM]	selectivity ratio [4]	selectivity ratio [5]	IC50 (Plasmodium falciparum [6]) [nM]	IC90 (Plasmodium falciparum [6]) [nM]	inhibition at 50 µM (Plasmodium falciparum [7]) [%]
O=C1C[C@@H]2OCC=C3CN4[C@@H](C5=C[C@@H]6[C@@H]7N(C5=O)c5ccccc5[C@@]75CCN7C/C(=C/CO)[C@@H]6C[C@H]75)C[C@]56c7ccccc7N1[C@H]5[C@@H]2[C@H]3C[C@H]46 [STRYCHNOGUCINE B]	85	358	28.3	529	2240	15	176	24.3	617	3790	
C/C=C1\CN2CC[C@]34c5ccccc5N5[C@H]3[C@@H]([C@H]3O[C@@H]5[C@]5(OC)[C@@H]6N3c3ccccc3[C@@]63CCN6C/C(=C\C)[C@@H]5C[C@H]63)[C@H]1C[C@H]24	122	2840	15.9	1540	9520	24.5	200	45.3	540	2530	
CC[C@H]1CN2CCC3c4ccc(O)c([C@@H]5CCCN5C)c4NC3[C@@H]2C[C@@H]1C[C@H]1c2[nH]c3ccccc3c2CCN1C (stereo partly specified) [ISOSTRYCHNOPENTAMINE]	152	628	71.8	104	386	7.47	49.1	62.3	120	450	
CC[C@H]1CN2CCC3c4ccccc4NC3[C@H]2C[C@@H]1C[C@@H]1NCCc2c1[nH]c1ccccc21 (stereo partly specified) [OCHROLIFUANINE E]	1900	6760	8.12	702	2420	5.7	3	20.7	276	1490	
CC [ETHANE]											< 30
